Broadly, the IC50 is the concentration needed to halve the response being measured.

One assay concerns K562 cells. Briefly: MTT cytotoxicity assay in K562 cells. As to conditions: read-out: K562- IC50. Format: cell-based. In outline: (§1)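 Cells were grown in suspension in RPMI 1640 with 10% FBS and penicillin/streptomycin/amphotericin B at 37 °C under 5% CO2. They were seeded at ~5×10^3 cells/well, kept overnight, then exposed to test compounds diluted in DMSO for 48 h. Cells were pelleted (300 g, 4 °C, 5 min) and washed twice in phosphate buffer. MTT (5 mg/ml stock) was added for 4 h at 37 °C, formazan dissolved in DMSO, and A570 read. Triplicate; IC50 given as mean±SD.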
For orientation: Formazan colour is commonly taken as a measure of viable cells.

Another assay has as its system CEM cells. Put plainly: MTT cytotoxicity assay in CEM cells. Format: cell-based. Particulars: read-out: CEM- IC50, 48 h, Mean±SD, n=3. The procedure, abridged:
as §1

For a further assay, the target named is HDAC4 (Homo sapiens, UniProt P56524). Briefly: HDAC enzyme activity assay, HDAC4. Format: biochemical. In outline: (§2)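 Enzymes were recombinant: HDAC8, and the codon-optimised human HDAC4 catalytic domain (pET14b). Serial inhibitor dilutions in 25 mM Tris-HCl, 75 mM KCl, 0.001% Pluronic F-127, pH 8.0 were pre-incubated with enzyme for 1 h at 30 °C. Reaction ran 60 min at 30 °C with 20 μM Boc-Lys(trifluoroacetyl)-AMC and was stopped with 1.7 μM SATFMK. Trypsin (0.4 mg/ml) released AMC; fluorescence read at Ex 350/Em 450 nm. Triplicate; IC50 from dose-response curves.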
HDAC4, sequence (P56524 655-1084 limits assumed): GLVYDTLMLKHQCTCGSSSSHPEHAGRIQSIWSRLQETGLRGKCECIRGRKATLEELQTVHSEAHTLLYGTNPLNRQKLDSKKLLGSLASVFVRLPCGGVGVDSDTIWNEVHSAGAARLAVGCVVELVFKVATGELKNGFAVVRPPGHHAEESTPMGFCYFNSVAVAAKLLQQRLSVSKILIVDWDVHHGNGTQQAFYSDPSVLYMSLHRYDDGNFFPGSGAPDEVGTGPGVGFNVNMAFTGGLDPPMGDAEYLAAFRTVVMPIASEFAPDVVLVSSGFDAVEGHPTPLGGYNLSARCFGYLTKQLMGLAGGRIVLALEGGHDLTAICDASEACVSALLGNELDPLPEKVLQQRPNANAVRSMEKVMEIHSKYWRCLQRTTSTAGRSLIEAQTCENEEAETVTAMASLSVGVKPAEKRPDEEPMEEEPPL

Another assay has as its target T1, HDAC8 (Homo sapiens, UniProt Q9BY41).
T1 sequence (Q9BY41 1-377): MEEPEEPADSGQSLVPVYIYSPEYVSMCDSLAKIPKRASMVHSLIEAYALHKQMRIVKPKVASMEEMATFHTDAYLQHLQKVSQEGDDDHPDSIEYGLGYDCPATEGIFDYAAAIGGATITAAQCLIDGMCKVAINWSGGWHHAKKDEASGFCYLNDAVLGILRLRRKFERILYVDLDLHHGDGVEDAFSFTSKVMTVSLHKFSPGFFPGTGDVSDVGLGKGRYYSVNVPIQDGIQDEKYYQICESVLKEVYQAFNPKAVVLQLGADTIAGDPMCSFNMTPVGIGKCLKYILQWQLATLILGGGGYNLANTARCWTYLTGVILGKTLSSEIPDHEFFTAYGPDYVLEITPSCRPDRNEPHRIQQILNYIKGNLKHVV
Briefly: HDAC enzyme activity assay, HDAC8. As to conditions: for HDAC-8 relative enzyme activity: primary screening at 50 μM. Format: biochemical. The procedure, abridged: as §2

The next assay relates to GLUT5. Format: cell-based, human. Particulars: up to 100 μM. The procedure, abridged:
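Uses hexose-transporter-null VW4000 yeast expressing human GLUT5, cultured at 30 °C and 180 rpm. Cells were grown one day in YEP/2% maltose with G418, then 1–2 days in YEP/2% fructose starting from OD600 ~0.5. Washed cells in PBS pH 7.4 (OD600 ~10) took up 10 mM C14-fructose for 10 min. Uptake was stopped with ice-cold KPi/LiCl quench buffer pH 5.5, then filtered and scintillation-counted. Controls were 1% DMSO and 100 μM MSNBA. Screening was at 100 μM; three independent measurements.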

For the next assay, the target named is T2, GLUT4 (Homo sapiens, UniProt P14672).
T2 sequence (P14672 1-509): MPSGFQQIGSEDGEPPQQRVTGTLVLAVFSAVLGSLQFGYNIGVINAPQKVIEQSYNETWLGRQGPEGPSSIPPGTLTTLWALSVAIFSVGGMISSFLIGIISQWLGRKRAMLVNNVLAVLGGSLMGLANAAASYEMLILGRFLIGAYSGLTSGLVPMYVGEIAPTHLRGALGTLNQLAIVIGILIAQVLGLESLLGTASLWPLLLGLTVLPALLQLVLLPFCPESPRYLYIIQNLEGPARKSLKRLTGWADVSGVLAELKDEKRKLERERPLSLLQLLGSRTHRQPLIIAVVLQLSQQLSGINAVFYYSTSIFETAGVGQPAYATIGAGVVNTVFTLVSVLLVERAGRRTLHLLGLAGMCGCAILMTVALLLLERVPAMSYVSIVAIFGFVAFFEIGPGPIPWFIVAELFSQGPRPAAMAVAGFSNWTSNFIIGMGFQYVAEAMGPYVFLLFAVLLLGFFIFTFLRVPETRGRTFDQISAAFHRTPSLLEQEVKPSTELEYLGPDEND
Type of assay: cell-based. The procedure, abridged: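 VW4000fgy1erg4 hxt0 yeast expressing human GLUT4 were cultured at 30 °C, first in SC-uracil/1% maltose and then in SC-uracil/0.2% glucose from OD600 ~0.5. Cells in PBS pH 7.4 (OD600 ~10) were fed 5 mM C14-glucose for 10 min. The reaction was quenched in ice-cold buffer pH 5.5, then filtered and scintillation-counted. Vehicle control was 1% DMSO; 200 μM phloretin served as positive control.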

A further assay has as its target T3, GLUT1 (Homo sapiens, UniProt P11166).
T3 sequence (P11166 1-492): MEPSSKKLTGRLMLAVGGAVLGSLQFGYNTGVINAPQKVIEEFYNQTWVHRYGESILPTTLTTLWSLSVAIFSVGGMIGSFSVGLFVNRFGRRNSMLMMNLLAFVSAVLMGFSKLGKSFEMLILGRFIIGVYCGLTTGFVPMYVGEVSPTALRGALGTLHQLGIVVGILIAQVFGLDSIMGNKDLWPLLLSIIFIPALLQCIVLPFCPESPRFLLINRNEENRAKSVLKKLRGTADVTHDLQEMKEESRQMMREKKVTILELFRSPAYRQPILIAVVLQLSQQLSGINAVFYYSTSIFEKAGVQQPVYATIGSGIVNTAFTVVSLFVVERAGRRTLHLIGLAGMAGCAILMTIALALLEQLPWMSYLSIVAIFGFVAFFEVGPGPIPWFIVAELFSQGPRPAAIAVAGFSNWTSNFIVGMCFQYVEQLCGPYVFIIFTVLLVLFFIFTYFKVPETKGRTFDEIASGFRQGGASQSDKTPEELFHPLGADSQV
Type of assay: cell-based. Particulars: for IC50: GLUT1 IC50, hxt0 yeast cells expressing GLUT1, 5 mM C14-glucose, 10 minutes; for decrease of relative transport activity of GLUT1: primary screen, 100 μM compound. In outline: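 VW4000fgy1 hxt0 yeast carrying human GLUT1 were grown at 30 °C: first in SC-uracil/2% maltose for 2–3 days, then 1–2 days in SC-uracil/2% glucose from OD600 ~0.5. Cells were resuspended in PBS pH 7.4 at OD600 ~10 and given 5 mM C14-glucose for 10 min. Uptake was quenched with ice-cold buffer pH 5.5, filtered, and counted. Controls: 1% DMSO and 200 μM phloretin.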

Molecules are shown by their SMILES. Several values for one entry are separate records, joined by “and”; a condition that tells them apart may be missing. Identical values can stand only once. Entries after “also recorded” stand apart in the source; their conditions may differ. Like-named read-outs stand apart in the source and are kept apart here.

On to `O=C(CN1C(=O)SC(=Cc2ccc(Br)cc2)C1=O)Nc1ccc(F)cc1F` [Compound G2, 2-[5-(4-Bromobenzylidene)-2,4-dioxo-thiazolidin-3-yl]-N-(2,4-diflurophenyl)acetamide], for which the 50% inhibitory concentration (IC50) in the assay with K562 cells (MTT, 48 h, Mean±SD, n=3) was greater than 50 µM; in the assay with CEM cells, 47.7 ± 2.12 µM.

As for `Cc1ccc(C=C2SC(=O)N(CC(=O)Nc3ccc(F)cc3F)C2=O)cc1C` [Compound G4, N-[2,4-Difluorophenyl)-2-[5-(3,4-dimethylbenzylidene)-2,4-dioxothiazolidin-3-yl]acetamide], the IC50 in the assay with K562 cells (Homo sapiens, K562, 48 h) is greater than 50 µM.

Turning to `O=C(CN1C(=O)SC(=Cc2ccc(Cl)cc2)C1=O)Nc1ccc(F)cc1F` [Compound G6, 2-[5-(4-Chlorobenzylidene)-2,4-dioxothiazolidin-3-yl]-N-(2,4-diflurophenyl)acetamide], the IC50 on HDAC4 (read-out: HDAC4 IC50, Means ±SD, n=3) was greater than 50 µM; at HDAC8 (read-out: HDAC8 IC50, Means ±SD, n=3), 49 ± 5 µM; in the assay with K562 cells (MTT, 48 h, Mean±SD, n=3), 48.2 ± 1.23 µM; in the assay with CEM cells it was 39.3 ± 2.68 µM. For the same compound, the “HDAC-8 relative enzyme activity” value on HDAC8 is recorded as less than 50%.

Turning to `O=C(CN1C(=O)SC(=Cc2ccc(F)cc2F)C1=O)Nc1ccc(Cl)cc1C(F)(F)F` [Compound G7, N-(4-Chloro-2-trifluoromethylphenyl)-2-[5-(2,4-difluorobenzylidene)-2,4-dioxothiazolidin-3-yl] acetamide], the 50% inhibitory concentration (IC50) was determined as 36.8 ± 1.77 µM in the assay with K562 cells (MTT, 48 h, Mean±SD, n=3) and 40.4 ± 2.94 µM in the assay with CEM cells.

Regarding `O=C(CN1C(=O)SC(=Cc2ccc(F)cc2F)C1=O)Nc1ccc(F)cc1F` [Compound G8, 2-[5-(2,4-Difluorobenzylidene)-2,4-dioxothiazolidin-3-yl]-N-(2,4-diflurophenyl)acetamide], the IC50 worked out at 34.5 ± 3.01 µM in the assay on K562 cells (MTT, 48 h, Mean±SD, n=3) and 4.77 ± 1.51 µM with CEM cells.

Regarding `O=C(CN1C(=O)SC(=Cc2ccc(F)cc2)C1=O)Nc1ccc(Cl)cc1C(F)(F)F` [Compound G9, N-(4-Chloro-2-trifluoromethylphenyl)-2-[5-(4-fluorobenzylidene)-2,4-dioxothiazolidin-3-yl]acetamide], the half-maximal inhibitory concentration (IC50) at HDAC4 was greater than 50 µM; against HDAC8 it was 45 ± 5 µM; in the assay with K562 cells (Homo sapiens, K562, 48 h), 43.6 ± 2.23 µM. Moreover, on HDAC8, the “HDAC-8 relative enzyme activity” value is listed as less than 50%.

Turning to `O=C(CN1C(=O)SC(=Cc2ccc(F)cc2)C1=O)Nc1ccc(F)cc1F` [Compound G10, N-(2,4-Difluoropheyl)-2-[5-(4-fluoro-benzylidene)-2,4-dioxothiazolidin-3-yl]acetamide], the IC50 in the assay with K562 cells (MTT, 48 h, Mean±SD, n=3) was determined as 45.4 ± 1.13 µM; in the assay with CEM cells, 27.4 ± 3.06 µM.

On to `Cc1ccc(C=C2SC(=O)N(CC(=O)Nc3ccc(F)cc3F)C2=O)cc1` [Compound G12, N-(2,4-Difluoropheyl)-2-[5-(4-methylbenzylidene)-2,4-dioxothiazolidin-3-yl]acetamide], for which the IC50 in the assay with K562 cells (MTT, 48 h, Mean±SD, n=3) is greater than 50 µM; in the assay with CEM cells it was 9.93 ± 2.03 µM.

Consider `O=C(CN1C(=O)SC(=Cc2ccccc2)C1=O)Nc1ccc(F)cc1F` [Compound G14, 2-[5-Benzylidene-2,4-dioxothiazolidin-3-yl]-N-(2,4-difluorophenyl)acetamide], for which the IC50 in the assay on K562 cells (Homo sapiens, K562, 48 h) is greater than 50 µM.

For `O=C(CN1C(=O)SC(=Cc2ccc(F)cc2F)C1=O)Nc1cccc(C(F)(F)F)c1` [Compound G15, 2-(5-(2,4-difluorobenzylidene)-2,4-dioxothiazolidin-3-yl)-N-(3-(trifluoromethyl)phenyl) acetamide], the half-inhibitory concentration (IC50) in the assay with K562 cells (MTT, 48 h, Mean±SD, n=3) was greater than 50 µM; in the assay on CEM cells, 17.3 ± 1.16 µM.

As to `O=C(CN1C(=O)SC(=Cc2ccc(F)cc2)C1=O)Nc1cccc(C(F)(F)F)c1` [Compound G16, 2-(5-(4-fluorobenzylidene)-2,4-dioxothiazolidin-3-yl)-N-(3-(trifluoromethyl)phenyl)acetamide], the “GLUT5 inhibition, result in words” value in the assay on GLUT5 was “did not affect GLUT5; also recorded: neither G16 nor G17 altered the transport activity of GLUT5”. Also, the half-inhibitory concentration (IC50) is 21.6 ± 4.5 µM on GLUT4; 26.6 µM and 26.8 µM on GLUT1; 23.5 ± 1.94 µM with K562 cells (Homo sapiens, K562, 48 h). The “decrease of relative transport activity of GLUT4” value at GLUT4 (primary screen, 100 μM compound) is listed as greater than 50%. In addition, the “decrease of relative transport activity of GLUT1” value at GLUT1 is reported as greater than 50%.

On to `O=C(CN1C(=O)SC(=Cc2ccccc2)C1=O)Nc1nc2c(Cl)cccc2s1` [Compound G17, 2-(5-benzylidene-2,4-dioxothiazolidin-3-yl)-N-(4-chlorobenzo[d]thiazol-2-yl)acetamide], for which the “GLUT5 inhibition, result in words” value in the assay with GLUT5 is given as “neither G16 nor G17 altered the transport activity of GLUT5”. For the same compound, on GLUT1, the midpoint of inhibition, the IC50, lay at 12.6 ± 1.2 µM and the “decrease of relative transport activity of GLUT1” value was greater than 50%. Moreover, at GLUT1 (up to 100 μM), the “GLUT1 inhibition, result in words” value was “selective inhibitor of GLUT1”. For the same compound, in the assay on K562 cells (Homo sapiens, K562, 48 h), the 50% inhibitory concentration (IC50) was found to be 79 ± 3.66 µM.

For the compound `CC(=O)O[C@H]1C(=O)[C@@]2(C)[C@H]([C@H](OC(=O)c3ccccc3)[C@]3(O)C[C@H](OC(=O)[C@H](O)[C@@H](NC(=O)c4ccccc4)c4ccccc4)C(C)=C1C3(C)C)[C@]1(OC(C)=O)CO[C@@H]1C[C@@H]2O` [Paclitaxel, reference compound], in the assay with K562 cells (Homo sapiens, K562, 48 h), the IC50 came to 0.29 ± 0.15 µM.

Take `CCc1ccc(CCOc2ccc(CC3SC(=O)NC3=O)cc2)nc1` (stereo not drawn) [Pioglitazone, reference compound]: in the assay on K562 cells (Homo sapiens, K562, 48 h), the IC50 was found to be 32 ± 3.66 µM.
